# Reference: ChEMBL document CHEMBL1141348, “Cytotoxic cardenolide glycosides of Roupellina (Strophanthus) boivinii from the Madagascar rainforest” (J Nat Prod, 2007)
# pIC50: −log10 of the molar value.
# System: A2780
# Test: Antiproliferative activity against human A2780 cells
# Format: functional, cell-based
# In short: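 Growth inhibition of the drug-sensitive human ovarian cancer line A2780, measured at Virginia Polytechnic Institute and State University. IC50 is the concentration that inhibited 50% of cell growth. Actinomycin D was the positive control.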
smiles,measurement,value
CO[C@@H]1[C@@H](O)[C@H](O[C@H]2CC[C@@]3(C=O)[C@@H](CC[C@@H]4[C@@H]3CC[C@]3(C)[C@@H](C5=CC(=O)OC5)CC[C@]43O)C2)O[C@H](C)[C@@H]1O[C@@H]1O[C@H](CO)[C@@H](O)[C@H](O)[C@H]1O [BOIVINIDE A],pIC50,6.77
CO[C@H]1C[C@H](O[C@H]2CC[C@@]3(C=O)[C@@H](CC[C@@H]4[C@@H]3CC[C@]3(C)[C@H](C5=CC(=O)OC5)CC[C@]43O)C2)O[C@H](C)[C@@H]1O[C@@H]1O[C@H](CO)[C@@H](O)[C@H](O)[C@H]1O [BOIVINIDE C],pIC50,5.54
CO[C@H]1C[C@H](O[C@H]2CC[C@@]3(C=O)[C@@H](CC[C@@H]4[C@@H]3CC[C@]3(C)[C@H](C5=CC(=O)OC5)CC[C@]43O)C2)O[C@H](C)[C@@H]1O,pIC50,5.43
CO[C@H]1[C@@H](O)[C@H](O[C@H]2CC[C@@]3(C)[C@@H](CC[C@@H]4[C@@H]3CC[C@]3(C)[C@@H](C5=CC(=O)OC5)CC[C@]43O)C2)O[C@@H](C)[C@@H]1O[C@@H]1O[C@H](CO)[C@@H](O)[C@H](O)[C@H]1O,pIC50,6.82
CO[C@H]1[C@@H](O[C@@H]2O[C@H](CO)[C@@H](O)[C@H](O)[C@H]2O)[C@@H](C)O[C@@H](O[C@H]2CC[C@@]3(C=O)[C@@H](CC[C@@H]4[C@@H]3CC[C@]3(C)[C@@H](C5=CC(=O)OC5)CC[C@]43O)C2)[C@@H]1OC(C)=O [BOIVINIDE F],pIC50,6.27
C[C@H]1O[C@@H](O[C@H]2CC[C@@]3(C=O)[C@@H](CC[C@@H]4[C@@H]3CC[C@]3(C)[C@@H](C5=CC(=O)OC5)CC[C@]43O)C2)C[C@H](O)[C@H]1O[C@@H]1O[C@H](CO)[C@@H](O)[C@H](O)[C@H]1O [BOIVINIDE D],pIC50,6.54
C[C@H]1O[C@@H](O[C@H]2CC[C@@]3(C=O)[C@@H](CC[C@@H]4[C@@H]3CC[C@]3(C)[C@@H](C5=CC(=O)OC5)CC[C@]43O)C2)C[C@H](O)[C@H]1O,pIC50,6.82
C[C@H]1[C@@H](O[C@H]2CC[C@@]3(C)[C@@H](CC[C@@H]4[C@@H]3CC[C@]3(C)[C@@H](C5=CC(=O)OC5)CC[C@]43O)C2)O[C@@H](C)[C@@H](O)[C@H]1O,pIC50,6.82
CO[C@H]1C[C@H](O[C@H]2CC[C@@]3(C=O)[C@@H](CC[C@@H]4[C@@H]3CC[C@]3(C)[C@@H](C5=CC(=O)OC5)CC[C@]43O)C2)O[C@H](C)[C@@H]1O[C@@H]1O[C@H](CO)[C@@H](O)[C@H](O)[C@H]1O [BOIVINIDE B],pIC50,6.18
